Shown are actives, neighbours in structure and some others; about 2.3% of the full set was active somewhere.
TRPC6 inh: mouse TRPC6 channel inhibition. AID 2553. Q61143. hit rate 1.1% among 310,000. HEK293-TRPC6, membrane potential dye, ACh-evoked depolarization; stronger effect = lower value. B-score at 10 µM;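 active = B-score under library mean minus 3 SD, initial fluorescence not abnormally high, positive integrated signal ratio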;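 note: B-score derived from integrated fluorescence ratio over the kinetic read; more negative B-score means stronger inhibition of depolarization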
TRPC6 activator: mouse TRPC6 channel activation; Q61143; HEK293-TRPC6 membrane potential dye fluorescence; stronger effect = higher value; B-score at 10 µM; hit rate 0.13% among 310,000; AID 2550;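 active = B-score of the integrated fluorescence ratio above library mean plus 3 SD, and starting fluorescence ratio within library mean plus 5 SD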;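 note: higher score means more depolarization so channel activation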
TRPC4 inh: blocks the mouse TRPC4 cation channel; HEK293 TRPC4beta/mu-opioid, DAMGO-evoked Fluo4 calcium flux; stronger effect = lower value; B-score at 10 µM; hit rate 0.39% among 300,000; AID 2247;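 active = B-score over 3 SD under the library average, no early fluorescence shift, positive overall ratio signal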
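Material: HEK293 cells with stable TRPC4beta plus mu-opioid receptor expression / Probe or stimulus: DAMGO in two steps, submaximal then maximal / Compound: single concentration per test compound / Technique: kinetic Fluo4 fluorescence imaging of calcium influx / Read-out: per-well B score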
TRPC4 act: opens the mouse TRPC4 cation channel. hit rate 0.49% among 310,000. HEK293 TRPC4beta/mu-opioid, Fluo4 calcium fluorescence; stronger effect = higher value. AID 2237. B-score at 10 µM;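 active = B-score above 5 SD of library B-scores, and initial fluorescence ratio not above library mean plus 5 SD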;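 note: positive B-score marks a calcium rise read as TRPC4 activation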
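system = HEK293 cells stably co-expressing mouse TRPC4beta and mu-opioid receptor | schedule = Fluo4 dye loading 45 min at room temperature, 110 s recording | measure = B-scored integrated calcium fluorescence ratio | signal = Fluo4 calcium-sensitive dye fluorescence, kinetic, 1 Hz baseline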
TRPC4 potent: allosteric potentiators of mouse TRPC4 channel; HEK293 TRPC4beta/mu-opioid, DAMGO EC20, Fluo-4 Ca2+ flux; stronger effect = higher value; Q9QUQ5; B-score at 10 µM; hit rate 0.42% among 310,000; AID 2227;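 active = B-score of calcium response area above 5 SD of library B-scores, with initial fluorescence ratio within 5 SD of library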;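 note: B-score of integrated fluorescence ratio over time as area under calcium response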
An asterisk follows results filed as active; i = inactive.

SMILES	TRPC6 inh	TRPC6 activator	TRPC4 inh	TRPC4 act	TRPC4 potent
COc1ccc(CC(NC(=O)c2ccccc2)C(=O)NCC(=O)O)cc1 (stereo not given)	i	i	i	i	i
O=C(O)c1ccccc1C(=O)N1N=C(c2ccccc2)CC1c1ccccc1O (stereo not given)	i	i	i	i	i
CC(=O)c1ccc(OCC(O)CN2CCN(Cc3ccccc3)CC2)cc1 (stereo not given)	i	i	i	i	i
COc1cccc(-c2nc(CS(=O)(=O)CC(=O)NC3CCCCC3C)c(C)o2)c1 (stereo not given)	i	i	i	i	i
COc1cc(/C=C/C(=O)OCC(=O)Nc2c(C)n(C)n(-c3ccccc3)c2=O)ccc1OCC#N	i	i	i	125*	i
O=C(O)/C=C\C(=O)Nc1ccc(N2CCN(c3ccc(Cl)c(Cl)c3)CC2)cc1	i	i	-6*	i	i
O=C(O)CCCN1C(=O)/C(=C\c2ccc(-c3nc4ccccc4s3)o2)SC1=S	i	i	i	i	19*
Cc1cc(C)c(S(=O)(=O)NC2CCN(Cc3ccccc3)CC2)c(C)c1	i	i	i	i	i
CCOc1ccc(NC(=O)c2c[nH]n3c(=O)cc(C4CCN(C(=O)OC(C)(C)C)CC4)nc23)cc1	i	i	-7*	i	i
CCOc1ccc(NC(=O)CN(C)C(=O)c2c(-c3c(F)cccc3Cl)noc2C)cc1OCC	i	i	i	i	i
Cc1cc(C)c(C)c(OCCCn2ccnc2)c1	i	i	i	i	i
O=C(NCC(c1ccco1)N1CCCC1)c1ccccc1F (stereo not given)	i	i	i	i	i
CC(=O)c1ccc(NC(=O)C2CCCN(S(=O)(=O)c3ccc(-n4cnnn4)cc3)C2)cc1 (stereo not given)	i	i	i	i	i
CN(C)C(CNC(=O)CCS(=O)(=O)c1ccccc1)c1ccccc1 (stereo not given)	i	i	i	96*	i
COCCn1c(SCc2ccc(F)cc2)nc2ccccc2c1=O	i	i	-6*	i	i
CCc1ccc(O)c(CNCCNCc2cc(CC)ccc2O)c1	i	i	i	i	i
O=C(c1cccs1)N1CCN(c2ncc(Br)cn2)CC1	i	i	i	175*	i
CC1(NC(=O)Nc2cccc3ccccc23)CCS(=O)(=O)C1 (stereo not given)	i	i	i	i	i
COc1cccc(C(=O)COC(=O)c2cccs2)c1	i	i	i	i	i
CCN1C(=O)/C(=C\N2CCCc3ccccc32)SC1=S	i	i	i	i	20*
O=C(CCc1ccc(F)c(F)c1)NC1CCCN(Cc2ccc(Cl)cc2)C1 (stereo not given)	i	i	i	53*	i
Cc1cccc(C(=O)OCC(=O)NC(=O)Cc2ccccc2)c1O	i	i	i	i	i
COc1ccc(NS(=O)(=O)c2cc(NC(=O)[C@@H](NC(=O)c3ccccc3)C(C)C)ccc2C)cc1	i	i	i	i	i
N=C1c2ccccc2CN1NC(=O)c1cccc(S(=O)(=O)N2CCCCC2)c1	i	i	i	49*	i
CC(=O)N1CCCc2cc(S(=O)(=O)N3CCN(C4CCCCC4)CC3)ccc21	i	i	i	57*	i
SMILES	TRPC6 inh	TRPC6 activator	TRPC4 inh	TRPC4 act	TRPC4 potent
Cc1c(C(=O)c2ccccc2)c(=O)n(C)c(=O)n1C	i	i	i	i	i
N#Cc1ccc(C(=O)CSc2n[nH]c(=O)n2-c2cccnc2)cc1	i	i	i	i	i
COc1cc(/C=C2\C(=N)N3N=C(S(C)(=O)=O)SC3=NC2=O)ccc1OC(=O)c1cccs1	i	i	-7*	i	i
NC1=NC2(CCCCC2)n2c(nc3ccccc32)N1	i	i	i	i	i
CCOC(=O)c1c(NC(=O)C2CCCCC2C(=O)O)sc2c1CCCCC2 (stereo not given)	i	i	-7*	i	i
CC(C)(C)c1ccc(/C=N/NC(=S)NCc2ccccc2)cc1	i	i	i	i	i
Cn1c(SCCOc2ccccc2F)nc2ccccc2c1=O	i	i	i	i	16*
Cc1c(C(=O)N2CCCC2)oc2c1-c1nn(CC(=O)NCCCN3CCCCC3)cc1CC2	i	i	i	i	11*
COc1ccc2c(c1)nc(SCC(O)c1ccccc1)n2C (stereo not given)	i	i	i	i	i
Cc1[nH]n2c(=O)c3c(nc2c1-c1ccccc1)CCC3	i	i	-6*	i	i
Nc1ccc(Br)c2c1C(=O)c1ccccc1C2=O	i	i	i	i	i
Cn1c(=O)[nH]c(=O)c2c1nc(SCc1ccccc1Cl)n2CC(N)=O	i	i	i	i	i
CNCC(C)COc1ccccc1OCc1ccccc1 (stereo not given)	i	i	-6*	i	i
O=C(CCc1ccccc1)NNC(=S)NC(=O)c1ccc(Cl)cc1	i	i	i	211*	i
OCC1(CCCc2ccccc2)CCN(Cc2ccc(F)cc2)CC1	i	i	i	i	i
Cc1nc2ccccc2n1S(=O)(=O)c1ccc(F)cc1	i	i	i	i	i
N=c1n(CCO)c2ccccc2n1Cc1ccc(Cl)cc1	i	i	-6*	i	i
c1ccc(-c2nn3c(C4CCCCC4)nnc3s2)nc1	i	i	i	i	i
Cc1ccc(C(=O)C2CCN(C(=S)NCCCOC(C)C)CC2)cc1	i	i	i	i	i
COc1ccc(OC)c(-n2c(CNC3CCN(Cc4ccccc4)CC3)nc3ccccc3c2=O)c1	i	i	i	73*	i
COc1ccc(C(CNC(=O)/C=C/c2c(Cl)nc3ccccn23)N(C)C)cc1 (stereo not given)	i	i	i	249*	i
CCC(C)NC(=O)C(CCSC)NC(=O)c1ccccc1 (stereo not given)	i	i	i	i	i
Cc1ccccc1N1CC(O)(c2cccs2)[N+]2=C1CCCC2 (stereo not given)	i	i	-9*	i	i
CCCCN(CCCNC(=O)c1ccc(CS(=O)(=O)c2ccc(OC)cc2)o1)Cc1ccccc1	i	i	-6*	i	i

Source: PubChem BioAssay (Johns Hopkins Ion Channel Center)
